Compound activity from PubChem.
Shown are actives, neighbours in structure and some others; about 4.1% of the full set was active somewhere.
MrgX1 PAM: human MrgX1 positive allosteric modulation, primary screen. B-score at 10 µM. MrgX1-HEK293, Fluo-4 calcium flux, FDSS; active compounds read high. 0.63% of 310,000 active. AID 588675. Q96LB2;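 active means plate-corrected calcium response at least 3 library SD above typical, normal starting fluorescence, not activating the receptor alone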;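 further: compound read alongside a low EC10 to EC30 dose of BAM8-22 agonist; peak minus trough fluorescence over baseline measured at the second addition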
Target sequence (Q96LB2 whole entry, looked up): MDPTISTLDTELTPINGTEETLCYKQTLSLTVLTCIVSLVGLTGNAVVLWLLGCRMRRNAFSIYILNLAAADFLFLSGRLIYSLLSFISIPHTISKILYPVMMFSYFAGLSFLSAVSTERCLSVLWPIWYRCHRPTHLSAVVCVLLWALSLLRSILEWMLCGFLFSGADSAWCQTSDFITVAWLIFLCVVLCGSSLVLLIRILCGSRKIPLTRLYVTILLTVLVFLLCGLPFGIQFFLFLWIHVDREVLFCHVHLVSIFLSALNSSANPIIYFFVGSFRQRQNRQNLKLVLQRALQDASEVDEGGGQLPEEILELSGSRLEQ
Kir21 inh: blocks the mouse Kir2.1 inward-rectifier potassium channel | P35561 | HEK293-Kir2.1, FluxOR thallium flux fluorescence; active compounds read low | B-score at 10 µM | 0.85% of 310,000 active;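 active means fluorescence ratio B-score at or below minus 3 SD of library scores, with starting-brightness B-score within 2 SD, cut at about -4.2 in these data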;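 further: channel flux triggered by added potassium and thallium sulfate stimulus; B-score of peak minus minimum fluorescence over baseline after thallium stimulus; more negative B-score means stronger Kir2.1 block with less thallium influx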
MrgX1 antag: blocks BAM8-22 activation of human MrgX1 receptor; MRGX1-HEK293 calcium flux, Fluo-4, BAM8-22 antagonism; active compounds read low; B-score at 10 µM; 1.3% of 310,000 active;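 active means calcium-response B-score plate-corrected more than 3 library SD below zero, starting fluorescence within 5 deviations, no agonist response on first addition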;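 further: peak minus trough fluorescence over baseline after final BAM8-22 challenge near maximal dose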
RGS4 act: potentiators or activators of RGS4. HEK293 M3R/inducible RGS4, carbachol calcium flux Fluo4; active compounds read low. B-score at 10 µM. 0.92% of 310,000 active. AID 463111;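 active means B-score of the integrated calcium signal more than 4 SD below the library mean, with starting fluorescence not abnormally high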;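 further: negative B-score means reduced calcium response which marks RGS4 activation or potentiation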
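Assay system: HEK293 FlpIn-TREx cells, stable M3R, doxycycline-inducible RGS4 / Probe or stimulus: carbachol, ECmax concentration / Times: overnight RGS4 induction, 30 min dye load 37 °C, 20 min compound RT / Signal: kinetic calcium fluorescence imaging with Fluo4-AM dye, 2 µM / Measure: Agonist-evoked peak-minus-minimum fluorescence over baseline, integrated ratio, B score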
RGS4 inh: human RGS4 inhibition | AID 463165 | B-score at 10 µM | HEK293 M3R/RGS4 inducible, Fluo-4 calcium flux; active compounds read high; triggered by carbachol at its EC20 | 0.45% of 310,000 active | P49798;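 active means B-score, a plate-corrected calcium signal, over three deviations above library mean, with baseline fluorescence within five deviations of library mean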;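 further: RGS4 expression induced by doxycycline in cells with stable M3 receptor; B-score is computed from the integrated fluorescence ratio over baseline after carbachol; higher B-score means a larger calcium signal and so more RGS4 inhibition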
Target sequence (P49798 whole entry, looked up): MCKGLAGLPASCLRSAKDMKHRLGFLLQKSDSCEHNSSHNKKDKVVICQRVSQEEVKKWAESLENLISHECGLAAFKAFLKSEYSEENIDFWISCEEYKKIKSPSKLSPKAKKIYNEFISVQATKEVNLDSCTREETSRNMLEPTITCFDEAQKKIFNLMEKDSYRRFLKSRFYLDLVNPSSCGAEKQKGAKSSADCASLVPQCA
MrgX1 agonist: agonists of human MrgX1 receptor; Q96LB2; MrgX1-HEK293 cells, Fluo-4 calcium fluorescence, agonist mode; active compounds read high; B-score at 10 µM; 0.44% of 310,000 active; AID 588627;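 active means calcium response B-score plate-corrected fluorescence ratio at least 3 library SD, with starting fluorescence B-score inside 5 SD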
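System: HEK293 cells stably expressing human MrgX1 receptor; Dosing: test compound in the initial addition of three; Schedule: overnight plating, then 30 min 37 °C plus 30 min room-temperature dye loading; Detection: kinetic calcium dye fluorescence, Fluo-4 NW; Controls: per-plate positive and negative controls for Z′ factor.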
* = called active by the depositor; i = inactive; . = not tested or not shown.

SMILES	MrgX1 PAM	Kir21 inh	MrgX1 antag	RGS4 act	RGS4 inh	MrgX1 agonist
Cc1ccc(-c2csc(NC(=O)COC(=O)c3cccc(S(=O)(=O)N4CCOCC4)c3)n2)cc1	i	0.49	-4.8*	i	i	i
CCn1cc(SCC(=O)NC2CCCC2)c2ccccc21	i	-4.8*	i	i	i	i
O=C(COc1cc(Cl)c(Cl)cc1Cl)Nc1ccncc1	i	-1.4	i	i	i	i
O=c1c(C=NCCN2CCNCC2)c(-c2ccccc2)[nH]n1-c1ccc([N+](=O)[O-])cc1	i	-5.4*	i	i	i	i
COc1ccc(CCNC(=O)COC(=O)Cc2ccc(OC)cc2)cc1	i	-0.86	i	i	i	i
O=C(CCCCCn1c(SCc2ccncc2)nc2ccccc2c1=O)NCc1ccco1	i	-4.3*	i	i	i	i
CN(CCCN1CCCCC1)C(=O)c1cc(COc2ccc(F)cc2F)on1	i	1.8	-7.3*	i	i	i
Cc1nn(CC(=O)Nc2ccc(C(C)C)cc2)c(C)c1[N+](=O)[O-]	i	-1.1	-7.1*	i	i	i
COc1cccc(-c2nnc(NC(=O)c3ccccc3Br)o2)c1	i	1.4	i	i	i	i
CCC(C)Sc1nnc(CNS(=O)(=O)c2ccc(F)cc2)n1C (stereo unspecified)	i	-0.68	i	i	i	i
Cc1[nH][nH]c(=O)c1C(c1ccc(-c2ccc(Cl)c(Cl)c2)o1)c1c(C)[nH][nH]c1=O	i	-3.6	i	i	i	i
CCn1c(SCC(=O)Nc2ccc3c(c2)OCO3)nnc1-c1cnccn1	i	-1.6	i	i	i	i
CCC1=NN(C(=O)c2ccc([N+](=O)[O-])cc2)C(O)(c2ccccc2)C1 (stereo unspecified)	14*	-0.49	i	i	i	i
CCCCc1cc(=O)oc2cc(C)cc(OCC(=O)NC(Cc3ccc(Cl)cc3)C(=O)O)c12 (stereo unspecified)	i	-0.48	i	-8.4*	i	i
O=C1c2ccccc2C(Nc2ccc3c(c2)OCCO3)N1Cc1ccc2c(c1)OCO2 (stereo unspecified)	i	0.17	i	i	i	i
CCOc1ccccc1NC(=O)N1C2CCCC1CC(NC(=O)C1CC1)C2 (stereo unspecified)	i	-0.09	i	i	i	i
CC(C)c1ccc(S(=O)(=O)/N=C2/C=C(Sc3ncn[nH]3)C(=O)c3ccccc32)cc1	8.6*	.	i	.	.	i
Cc1ccc(Sc2ccc(/C=N/O)cc2[N+](=O)[O-])cc1	i	-1.5	i	i	i	i
CCC(C)(C)NC(=O)C(OC(=O)c1ccco1)c1ccccc1F (stereo unspecified)	i	1	i	i	i	i
C[N+]1(CCOC(=O)C2(c3ccccc3)CCCC2)CCCCC1	i	0.68	i	-7.5*	i	i
CC(OC(=O)c1cccnc1)C(=O)Nc1ccc2c(c1)OCO2 (stereo unspecified)	i	0.71	i	i	i	i
C=CC[n+]1c(-c2ccc(C)cc2)csc1Nc1c(C)n(C)n(-c2ccccc2)c1=O	i	1.3	i	-7.9*	i	i
C=C(C(=O)c1ccccc1)C(C)C(=C)C(=O)c1ccccc1	i	-4.4*	i	i	i	i
CSc1ccc(CN2CCCC(CO)(Cc3ccccc3)C2)cc1 (stereo unspecified)	i	-4.5*	i	i	i	i
Cn1c(NCC(O)c2ccccc2)nc2c1c(=O)n(Cc1ccc(Cl)cc1)c(=O)n2C (stereo unspecified)	i	-1.5	i	i	i	i
SMILES	MrgX1 PAM	Kir21 inh	MrgX1 antag	RGS4 act	RGS4 inh	MrgX1 agonist
NCCc1nnc(SCc2ccc(F)cc2)o1	i	-0.54	i	i	i	i
CCOC(=O)/C=C/C(=O)N1CCc2ccccc21	i	-0.89	i	i	i	i
COc1ccc2cc(C(=O)N3CCOCC3)sc(=O)c2c1OC	i	0.03	i	i	i	i
CCN1C(Nc2ccccc2)=NC[C@@H]1CC(C)C	i	1.5	i	i	i	i
COC(=O)Nc1nnc(-c2ccc(OC)cc2)s1	i	0.18	i	i	i	i
Cc1ccc(NC(=O)C2C3C=CC4(O3)C2C(=O)N(CCCN2CCCCC2)C4C(=O)NC2CCCCC2)cc1Cl (stereo unspecified)	i	0.07	i	i	i	i
CCOc1ccc(NCc2cccn2-c2nnc(N3CCC(C(=O)NCCCN4CCCCC4)CC3)s2)cc1	i	1.2	i	-9*	i	i
CSc1cccc(NCc2ccc([N+](=O)[O-])cc2)c1	i	-0.21	i	i	i	i
Cc1nn(Cc2ccc(F)cc2)c(C)c1NC(=O)c1cnn2c1NC(c1cccs1)CC2C(F)(F)F (stereo unspecified)	i	-0.49	i	i	i	i
COC(=O)/C(C#N)=C/c1c(N2CCN(c3cccc(Cl)c3)CC2)nc2c(C)cccn2c1=O	i	-2.3	i	i	i	i
Cn1c(=O)c2c(nc(SCC(=O)c3ccccc3F)n2C)n(C)c1=O	i	-0.77	-7*	i	i	i
COc1ccc(CN2C3CCCC2CC(NC(=O)Nc2ccccc2)C3)cc1 (stereo unspecified)	i	-0.69	i	i	i	i
CC(C)CCNC(=O)c1onc(CSc2ccc(F)c(F)c2)c1C(=O)NCCC(C)C	i	2.6	i	i	i	i
Cc1ccc(S(=O)(=O)N2[C@@H](c3ccccc3F)C(C(=O)O)=CC[C@H]2c2ccc3c(c2)OCO3)cc1	14*	.	i	.	.	i
CC1=NN(/C(=N\c2nnc(C)s2)Nc2ccc(C)cc2)[C@H](c2ccc(C)cc2)S1	i	0.23	i	i	i	30*
O=C(c1cccc(OC2CCN(Cc3ccc(F)cc3Cl)CC2)c1)N1CCCC1	i	-4.7*	i	i	i	i
CCCCc1cc(=O)oc2cc(C)cc(O)c12	i	0	i	i	i	i
Cc1cc(Nc2ccc(Cl)cc2)nc(NCc2ccccc2)n1	i	-7*	i	i	i	i
Cc1ccc(C(=O)NC2CCCCCC2)cc1N1CCCC1=O	i	1.7	i	i	i	i
COc1cccc(/C=C/C(=O)c2cccc([N+](=O)[O-])c2)c1	i	-0.41	i	i	i	38*
